≈ marks a conversion by molar mass, not a printed value.
Each molecule was assayed on Mycobacterium tuberculosis (assay: Antimycobacterial activity against multidrug-resistant Mycobacterium tuberculosis 6133 by alamar blue assay).
Format: functional
Procedure, shortened: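 Microplate Alamar Blue Assay; MIC is the lowest concentration giving ≥90% reduction in fluorescence relative to the mean of replicate bacterium-only controls. MDR strain 6133 is resistant to isoniazid and rifampicin.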
`NCC1CN(c2nc3c(cc2F)c(=O)c(C(=O)O)cn3[C@@H]2C[C@@H]2F)C/C1=N\OCc1ccc(F)cc1` (stereo partly specified) showed an MIC90 of 0.043 µg/mL (≈ 0.0857 µM). `Cc1ccc(CO/N=C2\CN(c3nc4c(cc3F)c(=O)c(C(=O)O)cn4[C@@H]3C[C@@H]3F)CC2CN)cc1` (stereo partly specified) gave an MIC90 of 0.03 µg/mL (≈ 0.0603 µM). `NCC1CN(c2nc3c(cc2F)c(=O)c(C(=O)O)cn3[C@@H]2C[C@@H]2F)C/C1=N\OCc1ccc2c(c1)OCO2` (stereo partly specified) was tested, and the MIC90 was 0.054 µg/mL (≈ 0.102 µM). With `NCC1CN(c2nc3c(cc2F)c(=O)c(C(=O)O)cn3[C@@H]2C[C@@H]2F)C/C1=N\OCc1ccccc1` (stereo partly specified) the MIC90 was 0.125 µg/mL (≈ 0.259 µM). With `NNC(=O)c1ccncc1` [ISONIAZID] the MIC90 was 4 µg/mL (≈ 29.2 µM). `CO[C@H]1/C=C/O[C@@]2(C)Oc3c(C)c(O)c4c(O)c(c(/C=N/N5CCN(C)CC5)c(O)c4c3C2=O)NC(=O)/C(C)=C\C=C\[C@H](C)[C@H](O)[C@@H](C)[C@@H](O)[C@@H](C)[C@H](OC(C)=O)[C@@H]1C` [RIFAMPIN] was tested, and the MIC90 was > 40 µg/mL.

Source: ChEMBL document CHEMBL3632558, “Synthesis, antimycobacterial and antibacterial activity of l-[(1R,2S)-2-fluorocyclopropyl]naphthyridone derivatives containing an oxime-functionalized pyrrolidine moiety” (2015)
